An excerpt weighted towards active compounds, which were near 1.9% of everything screened.
M4 ag = agonists of human muscarinic M4 receptor (CHRM4); P08173; CHO-K1 hM4/Gqi5, Fluo-8 calcium fluorescence; vehicle 0%, full acetylcholine response 100%; activation, % at 3 µM; 0.14% of 360,000 active; AID 624127;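 active means activation above the run mean over all test wells plus 3 SD, cut at about 32% in these data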;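 further: peak over basal fluorescence ratio per well then scaled between controls; 0% = DMSO wells and 100% = acetylcholine at EC100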
Target sequence (P08173 whole entry, looked up): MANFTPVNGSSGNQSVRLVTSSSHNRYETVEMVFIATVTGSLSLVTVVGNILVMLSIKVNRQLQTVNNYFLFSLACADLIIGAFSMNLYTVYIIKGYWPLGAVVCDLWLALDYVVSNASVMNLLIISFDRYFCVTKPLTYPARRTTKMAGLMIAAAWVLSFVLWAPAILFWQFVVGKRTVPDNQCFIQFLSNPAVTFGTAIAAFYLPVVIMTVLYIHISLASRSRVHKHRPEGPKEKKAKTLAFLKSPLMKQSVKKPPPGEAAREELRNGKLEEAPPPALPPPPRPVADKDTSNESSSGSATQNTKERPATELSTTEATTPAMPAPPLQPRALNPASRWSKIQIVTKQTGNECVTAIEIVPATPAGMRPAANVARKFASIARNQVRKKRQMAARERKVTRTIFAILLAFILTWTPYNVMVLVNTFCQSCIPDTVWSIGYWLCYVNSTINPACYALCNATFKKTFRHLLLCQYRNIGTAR
CHRM5 PAM = positive allosteric modulators of human muscarinic M5 receptor; CHO-K1 hM5, Fluo-8 calcium, ACh EC20 PAM; 0% = ACh EC20, 100% = ACh EC100; activation, % at 3 µM; P08912; AID 624038; 0.3% of 360,000 active;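 active means activation above the run cutoff, the mean activation of all test compounds plus 3 SD, cut at about 18% in these data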
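Measured by: Fluo-8 calcium fluorescence; material: human M5 receptor in CHO-K1 cells; schedule: Post-acetylcholine fluorescence recording 140 s; benchmarks: low control EC20 acetylcholine (0%), high control EC100 acetylcholine (100%); read-out: Max/basal fluorescence ratio as % of EC20–EC100 ACh window; compound: single dose, 3 µM nominal final test concentration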
M5 antag = blocks acetylcholine activation of human M5 receptor | P08912 | CHO-hM5 cells, Fluo-8 calcium fluorescence, ACh EC80 | inhibition, % at 3 µM | 0.59% of 360,000 active | AID 624040;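 active means inhibition above a per-plate cutoff, the mean of that plate's test compounds plus 3 SD, cut at about 27% in these data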;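 further: 0% = acetylcholine EC80 with DMSO and 100% = DMSO without agonist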
CHRM4 antagonist = CHRM4 antagonism in calcium assay. CHO-hM4 cells, ACh EC80, Fluo-8 calcium fluorescence. 0.73% of 360,000 active. P08173. inhibition, % at 3 µM. AID 624125;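 active means inhibition above its plate's cutoff, the mean inhibition of sample wells plus 3 SD, cut at about 27% in these data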;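 further: 0% = acetylcholine EC80 with DMSO and 100% = DMSO without agonist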
CHRM4 PAM = potentiates acetylcholine response at human M4 receptor. AID 624126. activation, % at 3 µM. CHO-K1 hM4/Gqi5, Fluo-8 calcium fluorescence, ACh EC20; 0% = ACh EC20, 100% = maximal ACh. 0.4% of 360,000 active. P08173;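 active means activation above its plate's cutoff, the mean activation of sample wells plus 3 SD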
CHRM5 agonist = agonists of human muscarinic M5 receptor (CHRM5); P08912; CHO-K1 hM5 cells, Fluo-8 calcium fluorescence; 0% DMSO wells, 100% maximal acetylcholine response; activation, % at 3 µM; 0.19% of 360,000 active;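 active means activation above the run's mean over test compounds plus 3 SD, cut at about 23% in these data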;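 further: signal is peak over basal fluorescence ratio across the kinetic read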
Numbers without * were called inactive.

SMILES	M4 ag	CHRM5 PAM	M5 antag	CHRM4 antagonist	CHRM4 PAM	CHRM5 agonist
CO/N=C/c1ccc(N2CCN(C(=O)c3ccc(Cl)cc3Cl)CC2)c([N+](=O)[O-])c1	31	-16	23	40*	-30	18
Cc1noc(C)c1C(=O)Nc1nnc(-c2ccccc2)s1	3	-2	0	-2	4	1
O=C(C(=O)N1CCN(c2cccc(Cl)c2)CC1)c1cn(CC(=O)N2CCOCC2)c2ccccc12	2	-4	3	-8	-10	-3
O=C(Cc1ccc(Cl)cc1Cl)Nc1ccncc1Cl	11	-13	30*	3	-6	3
COC(=O)CSc1nnc([C@H](Cc2ccccc2)NC(=O)OC(C)(C)C)o1	3	-2	3	-10	-6	-3
Cc1occc1C(=O)N/N=C/c1ccc(N(C)C)cc1	1	20*	-15	-5	-1	4
COc1ccc(CNC(=O)c2sc(=O)n(Cc3ccccc3C)c2C)cc1	24	-11	-3	-22	4	41*
CCOc1ccc(S(=O)(=O)N(C)c2ccc(OCC(=O)Nc3nc(-c4cc(OC)ccc4OC)cs3)cc2)cc1	0	0	10	-7	30*	3
O=C(Nc1ccccc1)Nc1ccc(F)c([N+](=O)[O-])c1	13	-14	27*	9	-10	6
COc1ccc(NC(=O)c2nnn(CC(=O)Nc3ccc4c(c3)OCO4)c2N)cc1OC	0	-6	19	2	2	-6
CSc1nsc(SC)c1C(=O)Nc1ccc(C(C)(C)C)cc1	-1	-10	4	3	-12	-11
O=C(CN1CCSCC1)N/N=C/c1cccc(Cl)c1	1	-3	-4	-1	5	-3
O=C(NCCOc1ccccc1)c1ccccc1[N+](=O)[O-]	1	6	5	-12	1	1
O=C(Nc1ccc(Cl)cc1)C(Cl)C(=O)c1ccccc1 (stereo unspecified)	7	6	8	26*	-20	-3
O=C(N/N=C1/CCSC1)c1cc(Br)ccc1O	8	-18	45*	-5	-4	-1
CCN(CC)S(=O)(=O)c1ccc(NC(=O)c2cc(-c3cccs3)nc3ccccc23)cc1	6	-10	17	0	-2	-1
CC1CCc2sc(C(=O)NNC(=O)c3ccncc3)cc2C1 (stereo unspecified)	1	1	6	2	3	0
Cc1cccc(C)c1C(=NCCCN(C)C)c1ccccc1	2	-18	80*	38*	-18	-9
COCCNCC(=O)N1c2ccccc2Sc2ccccc21	1	-33	57*	31*	-12	-21
O=C(Cn1ccccc1=S)c1ccc(Cl)c(Cl)c1	2	-13	16	-1	-3	-8
CN(CC(=O)Nc1ccccc1Cl)C(=O)c1ccc(-c2cccc(C(F)(F)F)c2)o1	0	-4	3	-14	6	2
CCOC(=O)CSc1ncnc2c1sc1nc(N3CCOCC3)c3c(c12)CCCC3	0	0	-9	-5	28*	0
O=C(NCc1ccccc1)c1ccc(F)c(F)c1	4	6	-15	2	20*	1
CCN(CC)c1ccc(C2C(C(=O)OCCOC(C)C)=C(C)NC3=C2C(=O)CCC3)cc1 (stereo unspecified)	1	-21	25	33*	-20	-7
C[C@@H]1CN([C@H](C)CO)C(=O)CCCn2nncc2CO[C@H]1CN(C)S(C)(=O)=O	-3	8	-9	101*	-16	0
SMILES	M4 ag	CHRM5 PAM	M5 antag	CHRM4 antagonist	CHRM4 PAM	CHRM5 agonist
CCc1ccc(NC(=O)c2nc(S(=O)(=O)Cc3ccccc3)ncc2Cl)cc1	3	-8	20	68*	-12	-6
COc1ccc(Cl)cc1/C=C(\C#N)C(N)=O	1	0	3	4	4	0
CCN(CC)c1ccc(-c2sc(Nc3ccccc3)n[n+]2-c2ccc(F)cc2)cc1	22	-11	26	-4	-6	20
CCOc1ccc(NCc2cccn2-c2nnc(N3CCC(C(=O)NCCCN4CC(C)CC(C)C4)CC3)s2)cc1 (stereo unspecified)	4	-11	-11	34*	-13	-8
O=C(CSc1nc(-c2ccccc2)cc(=O)[nH]1)N1CCOCC1	1	1	40*	-6	7	-4
CSCCC(NC(=O)c1ccc(Cl)cc1)C(=O)NC(C)(C)C (stereo unspecified)	-2	5	-6	-1	-2	-3
Cc1ccc(C(=O)NCCNc2ncc(C(F)(F)F)cc2Cl)cc1[N+](=O)[O-]	7	-16	27*	11	-20	-7
CCN(CC)CCN1c2ccccc2Sc2ccc3ccccc3c21	4	-21	80*	20	-15	-7
CCCOC(=O)C1NC(=O)N2C(C(=O)OCCC)C(C)(C)S[C@H]12 (stereo partly specified)	0	11	1	7	5	2
Cc1cc(C(=O)CSc2nc3ccccc3[nH]2)c(C)n1CC1CCCO1 (stereo unspecified)	35*	-23	60*	66*	-17	10
COc1cccc(/C=C/C(=O)OCCN2C(=O)c3ccccc3C2=O)c1	14	-10	4	-17	-7	0
Cc1ccccc1C(=O)N/N=C/c1ccc(Sc2ccccn2)o1	2	24*	23	-1	4	2
C/C(=N/NS(=O)(=O)c1ccccc1)c1ccc(NC(=O)C2CC2)cc1	2	3	-9	-7	10	-6
Cc1ccc(C(O)(C(=O)NNc2ccc3ccccc3n2)c2ccc(C)cc2)cc1	-1	-3	6	3	-3	-4
Cc1ccc(C(=O)OCC(=O)N2CC(C)OC(C)C2)cc1 (stereo unspecified)	2	-9	22	-7	16*	-3
COc1ccc(C(=O)Nc2cc(=O)[nH]c3ncnn23)cc1	0	1	5	29*	4	-1
O=C(/C=C/c1ccc(F)cc1)NC(=S)Nc1ccccc1C(=O)NC1CCCCC1	0	21*	9	0	-5	1
O=C(NCc1cccnc1)c1ccc(NS(=O)(=O)c2cccc([N+](=O)[O-])c2)cc1	1	-3	7	-5	0	-1
CCOc1ccc(C(=O)NC2CC(=O)N(c3ccc4c(c3)OCCO4)C2)cc1 (stereo unspecified)	1	4	1	-4	3	-1
Cn1c(=O)c2[nH]c(CCCCCCCCc3nc4ccccc4[nH]3)nc2n(C)c1=O	14	-36	19	30*	-10	-7
